Tests used:
[1] = target: T1, Alpha-1A adrenergic receptor (Rattus norvegicus, UniProt P43140); test: Antagonist activity at alpha1A adrenoceptor in Sprague-Dawley rat prostate assessed as inhibition of noradrenaline-induced contractions after 30 mins; format: functional, tissue-based, Prostate gland; conditions: read-out: pA2 (converted)
T1 sequence (P43140 whole entry): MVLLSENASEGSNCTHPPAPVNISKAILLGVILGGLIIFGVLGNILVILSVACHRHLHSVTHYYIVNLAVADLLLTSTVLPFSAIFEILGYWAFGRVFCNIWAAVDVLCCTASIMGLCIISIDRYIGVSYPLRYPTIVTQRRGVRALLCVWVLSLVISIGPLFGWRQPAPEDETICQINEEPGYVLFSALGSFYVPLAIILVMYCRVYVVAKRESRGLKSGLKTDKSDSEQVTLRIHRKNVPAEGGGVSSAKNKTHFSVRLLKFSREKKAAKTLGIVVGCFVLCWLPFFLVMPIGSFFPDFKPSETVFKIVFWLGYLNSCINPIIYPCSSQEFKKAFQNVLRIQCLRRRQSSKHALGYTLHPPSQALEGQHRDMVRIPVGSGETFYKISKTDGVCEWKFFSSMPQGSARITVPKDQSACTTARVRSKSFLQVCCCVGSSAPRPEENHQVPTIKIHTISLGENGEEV
Outline: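 Rat (200–250 g) prostatic strips, 8–10 mm × 1–2 mm, held at 2 g resting tension in modified Krebs (NaCl 118.0, KCl 4.7, CaCl2 2.5, MgSO4 1.18, NaHCO3 25.0, KH2PO4 1.18, glucose 5.5 mM).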

[2] = target: T2, Alpha-1B adrenergic receptor (Rattus norvegicus, UniProt P15823); test: Antagonist activity at alpha1B adrenoceptor in Sprague-Dawley rat spleen assessed as inhibition of phenylephrine-induced contractions after 30 mins; format: functional, tissue-based; conditions: read-out: pA2 (converted)
T2 sequence (P15823 whole entry): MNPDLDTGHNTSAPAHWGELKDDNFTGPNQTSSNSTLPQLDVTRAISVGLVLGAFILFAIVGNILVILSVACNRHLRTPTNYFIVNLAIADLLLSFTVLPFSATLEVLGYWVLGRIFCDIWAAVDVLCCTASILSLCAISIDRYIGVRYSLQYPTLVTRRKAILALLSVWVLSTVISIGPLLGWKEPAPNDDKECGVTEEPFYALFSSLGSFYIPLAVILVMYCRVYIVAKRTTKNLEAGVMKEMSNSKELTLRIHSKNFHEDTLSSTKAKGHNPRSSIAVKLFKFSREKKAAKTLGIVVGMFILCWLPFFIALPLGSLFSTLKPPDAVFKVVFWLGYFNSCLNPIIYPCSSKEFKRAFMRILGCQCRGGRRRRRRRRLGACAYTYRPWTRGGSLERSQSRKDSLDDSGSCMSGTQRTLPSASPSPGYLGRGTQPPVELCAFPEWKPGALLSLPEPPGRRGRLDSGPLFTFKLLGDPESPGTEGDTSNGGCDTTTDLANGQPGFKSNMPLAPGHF

[3] = target: T3, Adrenergic receptor alpha-2 (Rattus norvegicus, UniProt P22086+P19328+P22909); test: Antagonist activity at alpha2 adrenoceptor in Sprague-Dawley rat prostatic vas deferens assessed as suppression of clonidine-mediated inhibition of twitch response after 30 mins; format: functional, tissue-based
T3 sequence (P22086 whole entry): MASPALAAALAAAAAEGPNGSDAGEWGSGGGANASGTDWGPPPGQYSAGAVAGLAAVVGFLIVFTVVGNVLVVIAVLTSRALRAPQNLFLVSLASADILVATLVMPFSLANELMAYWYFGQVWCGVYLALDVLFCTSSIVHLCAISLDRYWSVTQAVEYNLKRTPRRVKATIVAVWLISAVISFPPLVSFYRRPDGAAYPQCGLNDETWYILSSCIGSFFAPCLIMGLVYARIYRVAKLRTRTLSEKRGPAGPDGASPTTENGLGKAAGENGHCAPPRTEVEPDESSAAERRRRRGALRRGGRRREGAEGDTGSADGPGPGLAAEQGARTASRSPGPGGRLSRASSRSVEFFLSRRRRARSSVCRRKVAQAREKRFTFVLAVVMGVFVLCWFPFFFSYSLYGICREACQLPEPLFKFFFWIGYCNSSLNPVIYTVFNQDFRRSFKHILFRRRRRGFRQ
T3 sequence (P19328 whole entry): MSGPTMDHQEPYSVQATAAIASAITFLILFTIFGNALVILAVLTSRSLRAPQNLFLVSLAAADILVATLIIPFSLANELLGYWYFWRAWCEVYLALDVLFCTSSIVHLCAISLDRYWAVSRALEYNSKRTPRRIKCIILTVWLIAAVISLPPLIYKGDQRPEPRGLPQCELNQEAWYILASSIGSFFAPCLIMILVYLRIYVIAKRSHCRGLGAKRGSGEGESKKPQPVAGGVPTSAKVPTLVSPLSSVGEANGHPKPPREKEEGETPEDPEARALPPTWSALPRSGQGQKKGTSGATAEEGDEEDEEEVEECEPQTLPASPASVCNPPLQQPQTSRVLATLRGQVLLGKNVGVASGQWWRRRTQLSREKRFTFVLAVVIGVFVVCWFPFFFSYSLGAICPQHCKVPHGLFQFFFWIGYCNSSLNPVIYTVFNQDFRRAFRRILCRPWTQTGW
T3 sequence (P22909 whole entry): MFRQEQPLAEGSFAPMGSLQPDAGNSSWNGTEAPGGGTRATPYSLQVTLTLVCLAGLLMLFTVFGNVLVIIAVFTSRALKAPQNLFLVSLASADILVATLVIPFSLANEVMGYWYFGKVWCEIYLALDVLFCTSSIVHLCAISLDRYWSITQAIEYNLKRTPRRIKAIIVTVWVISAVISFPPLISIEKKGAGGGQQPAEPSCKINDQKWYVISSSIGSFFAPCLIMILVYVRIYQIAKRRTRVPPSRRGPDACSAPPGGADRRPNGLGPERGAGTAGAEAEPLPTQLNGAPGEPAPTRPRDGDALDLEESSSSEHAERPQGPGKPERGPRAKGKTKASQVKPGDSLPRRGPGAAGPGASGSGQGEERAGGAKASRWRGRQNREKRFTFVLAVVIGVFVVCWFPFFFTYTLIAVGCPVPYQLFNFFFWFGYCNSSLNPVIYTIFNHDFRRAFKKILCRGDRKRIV
Outline: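 Prostatic vas deferens segments (1.5–2 cm) in Krebs at 37 °C, field-stimulated at 0.1 Hz with 3 ms square pulses, 20–40 V. Equilibrated 1 h at 0.35 g resting tension.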

Row | SMILES | Kb [1] | Kb [2] | pA2 [3]
1 | COc1cccc(OC)c1OCCNC[C@H]1COc2cccc(Cl)c2O1.Cl | 0.912 nM | 8.91 nM | 6.02
2 | COc1cccc(OC)c1OCCNC[C@H]1COc2cccc(O)c2O1.Cl | 50.1 nM | 15.8 nM | < 5
3 | COc1cccc(OC)c1OCCNC[C@H]1COc2cccc(F)c2O1.Cl | 1.2 nM | 2.75 nM | 6.26

Continued, values first:

Row | Kb [1] | Kb [2] | pA2 [3] | SMILES
4 | 2.82 nM | 0.263 nM | 6.23 | COc1cccc(OC)c1OCCNC[C@H]1COc2cccc(OC)c2O1.Cl
5 | 39.8 nM | 16.6 nM | 5.67 | COc1cccc(OC)c1OCCNC[C@H]1COc2c(OC)cccc2O1.Cl

Reference: ChEMBL document CHEMBL2150980 (Eur J Med Chem, 2012)
